Entries after “also recorded” stand apart in the source; their conditions may differ. Like-named read-outs stand apart in the source and are kept apart here.
What was measured:
Caco-2 monolayers [1] = experiment: Drug transport; assay type: in vitro ADME, human; details: for Papp (× 10^−5) (cm/s) AP-to-BL / Papp (× 10^−5) (cm/s) BL-to-AP: 37°C, 30-120 min, mean ± SD (n=3)
[2] = test system: labile iron pool (LIP) in THP-1 cells; experiment: Calcein-based iron chelation assay; assay type: cell-based, human; details: iron-loaded THP-1 cells, 10 µM chelator, SIH as positive control
Method in brief: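 THP-1 cells were loaded with ferric sulfate at 25 µM for 1 h (figure legend: iron(II) sulfate at 10 µM for 3 h, 37°C). They then took calcein-AM at 0.2 µM for 10 min at 37°C, were washed and resuspended in PBS. Chelator (10 µM) or SIH (30 µM) was added. Fluorescence (ex 465/em 510 nm) was read immediately in repeated 2-min cycles at 37°C, expressed as (F−Fi)/Fi, with Fi = fluorescence at time 0.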

HIV-1 = details: ref [14], cited from earlier work
[3] = Stability and isomer conversion of chelator solutions by HPLC; assay type: physicochemical; details: resolved by HPLC
Method in brief: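 Solutions diluted in HBSS from 100 mM DMSO stocks, sonicated and warmed to 37°C. Stored at 4°C for one week with freeze-thaw, or 4 h at room temperature or 40°C. 50 µM solutions with a 10 µM thiosemicarbazone internal standard injected fresh and after 24 h at 4°C. Reversed-phase F5 column, 40°C, 1 mL/min, 2 mM ammonium acetate/10 mM EDTA–acetonitrile 50:50, pH 5.8, UV 318 nm.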

Cytotoxicity assay = assay type: cell-based; details: human
[4] = ref [30]; cited from earlier work
Caco-2 cells [5] = details: Caco-2 cells in vitro; ref [34]; cited from earlier work
Caco-2 monolayers [6] = experiment: Lucifer yellow; assay type: in vitro ADME, human; details: either direction, at the ends of the experiments
lung cancer xenografts = details: mice, oral route; ref (35); cited from earlier work
Caco-2 cells [7] = experiment: Cytotoxicity assay; assay type: cell-based; details: concentrations up to 500 µM, 24 h
[8] = 100 µM chelator, Caco-2 monolayers
[9] = 300 µM chelator, Caco-2 monolayers

CCNC(=S)NN=C(c1ccccc1)c1ccccn1 [Bp4eT, 2-benzoylpyridine 4-ethyl-3-thiosemicarbazone]
Rnet, ratio of Papp (BL-to-AP) to Papp (AP-to-BL) (Caco-2 monolayers [1]; 100 µM chelator): 1.10
Papp (× 10^−5) (cm/s) AP-to-BL (Caco-2 monolayers [1]; [8]): 0.809 ± 0.119 × 10^−5 cm/s
Papp (× 10^−5) (cm/s) BL-to-AP (Caco-2 monolayers [1]; [8]): 0.889 ± 0.196 × 10^−5 cm/s
Rnet, ratio of Papp (BL-to-AP) to Papp (AP-to-BL) (Caco-2 monolayers [1]; 300 µM chelator): 0.89
Papp (× 10^−5) (cm/s) AP-to-BL (Caco-2 monolayers [1]; [9]): 1.819 ± 0.302 × 10^−5 cm/s
Papp (× 10^−5) (cm/s) BL-to-AP (Caco-2 monolayers [1]; [9]): 1.627 ± 0.107 × 10^−5 cm/s
Intracellular iron chelation (calcein de-quenching) [2]: slightly more effective intracellular iron chelators than SIH
IC50, inhibition of HIV-1 replication (HIV-1; [15]): nanomolar concentrations
E/Z isomer formation in aqueous solution [3]: formed inter-convertible Z and E isomers

NC(=S)NN=C(c1ccccc1)c1ccccn1 [BpT, 2-benzoylpyridine thiosemicarbazone]
viability at 24 h, 500 µM (Cytotoxicity assay): ~70%

CC(=O)N(O)CCCCCNC(=O)CCC(=O)N(O)CCCCCNC(=O)CCC(=O)N(O)CCCCCN [DFO, desferrioxamine]
Absorption through the gastrointestinal tract [4]: very poor absorption

O=C(O)c1ccc(-n2nc(-c3ccccc3O)nc2-c2ccccc2O)cc1 [ICL670, 4-[3,5-bis-(hydroxyphenyl)-1,2,4-triazol-1-yl]-benzoic acid, reference compound]
Papp value (Caco-2 cells [5]): 1.66 ± 0.13 × 10^−5 cm/s
IC50, inhibition of HIV-1 replication (HIV-1; [15]): high micromolar concentrations
IC50, inhibition of HIV-1 replication (HIV-1): high micromolar range

lucifer yellow [LY]
LY recovered from the receiver chambers (Caco-2 monolayers [6]): Less than 2%

CN(C)C(=S)NN=C(c1ccccc1)c1ccccn1 [Bp44mT, 2-benzoylpyridine-4,4-dimethyl-3-thiosemicarbazone]
Efficacy against lung cancer xenografts (lung cancer xenografts): marked efficacy

C=CCNC(=S)NN=C(c1ccccc1)c1ccccn1 [Bp4aT, 2-benzoylpyridine 4-allyl-3-thiosemicarbazone]
Effect on Caco-2 cell growth / cytotoxicity (Caco-2 cells [7]): little effect; also recorded: no apparent cytotoxicity
Rnet, ratio of Papp (BL-to-AP) to Papp (AP-to-BL) (Caco-2 monolayers [1]; 100 µM chelator): 0.77
Papp (× 10^−5) (cm/s) AP-to-BL (Caco-2 monolayers [1]; [8]): 1.670 ± 0.016 × 10^−5 cm/s
Papp (× 10^−5) (cm/s) BL-to-AP (Caco-2 monolayers [1]; [8]): 1.292 ± 0.282 × 10^−5 cm/s
Rnet, ratio of Papp (BL-to-AP) to Papp (AP-to-BL) (Caco-2 monolayers [1]; 300 µM chelator): 0.92
Papp (× 10^−5) (cm/s) AP-to-BL (Caco-2 monolayers [1]; [9]): 2.756 ± 0.261 × 10^−5 cm/s
Papp (× 10^−5) (cm/s) BL-to-AP (Caco-2 monolayers [1]; [9]): 2.534 ± 0.454 × 10^−5 cm/s
Transport of Bp4aT faster than that of Bp4eT (Caco-2 monolayers [1]; relative to Bp4eT, Caco-2 monolayers): approximately 1.5 fold
Intracellular iron chelation (calcein de-quenching) [2]: slightly more effective intracellular iron chelators than SIH; also recorded: greater chelation efficacy than Bp4eT
IC50, inhibition of HIV-1 replication (HIV-1; [15]): nanomolar concentrations
E/Z isomer formation in aqueous solution [3]: formed inter-convertible Z and E isomers
